Data: ChEMBL document CHEMBL2046398, “Optimization of (2,3-dihydro-1-benzofuran-3-yl)acetic acids: discovery of a non-free fatty acid-like, highly bioavailable G protein-coupled receptor 40/free fatty acid receptor 1 agonist as a glucose-dependent insulinotropic agent” (J Med Chem, 2012)
pEC50, pKi: −log10 of the molar value. Activity calls are given as the source filed them. The calls are words filed in the database; no cut-off is given here.

Legend:
[1] = biological target: T1, Free fatty acid receptor 1 (Homo sapiens, UniProt O14842); assay: Agonist activity at human GP40 receptor expressed in CHO cells assessed as increase in intracellular calcium level at 10 uM for 90 secs by FLIPR assay in the presence of 0.1% BSA relative to gamma-linolenic acid; type: functional, cell-based
Method in brief: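 CHO dhfr cells stably expressing human GPR40/FFA1 (NM_005303) plated overnight at 37 °C, 5% CO₂, then loaded 60 min at 37 °C with Fluo 4 AM (2.5 μg/mL), 2.5 mmol/L probenecid and 0.1% fatty acid-free BSA. Ca²⁺ rise after compound addition read on FLIPR Tetra for 90 s. Activity = (test − vehicle)/(10 μM γ-linolenic acid − vehicle) × 100.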

[2] = biological target: Free fatty acid receptor 1 (Rattus norvegicus, UniProt Q8K3T4); assay: Displacement of 3-[4-({2',6'-dimethyl-6-[(4-[3H])-phenylmethoxy]biphenyl-3-yl}methoxy)phenyl]propanoic acid from rat GPR40 expressed in CHO cells after 90 mins by liquid scintillation counting in the presence of 0.2%BSA; type: cell-based
Method in brief: (§1)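 Membranes came from CHO lines stably expressing human or rat GPR40/FFA1. Assay buffer was 25 mmol/L Tris-HCl pH 7.5 with 5 mmol/L EDTA, protease inhibitors, 0.05% CHAPS and 0.2% fatty-acid-free BSA. Compounds competed with 2 or 6 nmol/L tritiated phenylpropanoic acid ligand for 90 min at room temperature. Bound ligand was filtered and counted by scintillation. Nonspecific binding used 10 μmol/L unlabeled ligand. IC50 was converted to Ki by Cheng–Prusoff using the measured Kd.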

HepG2 = assay: Induction of apoptosis in human HepG2 cells assessed as caspase 3/7 activity at 30 uM after 1 day by CaspaseGlo assay relative to staurosporine; type: cell-based; conditions: hepg2, 24 h
Method in brief: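 HepG2 cells were seeded at 2 × 10⁴ cells/well. They were exposed to compounds for 1 day in DMEM with 0.5% FBS, 2 mM L-glutamine and 1 mM pyruvate. Caspase-3/7 was read by Caspase-Glo luminescence, n = 3. Values are % = (RLU compound − RLU 1% DMSO)/(RLU 30 μM staurosporine − RLU 1% DMSO) × 100.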

[3] = Lipophilicity, log D of the compound at pH 7.4 by HPLC analysis; type: physicochemical; conditions: buffer
Method in brief: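 Log D at pH 7.4 was estimated from HPLC relative retention time against standard compounds.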

[4] = biological target: T1, Free fatty acid receptor 1; assay: Agonist activity at human GP40 receptor expressed in CHO cells assessed as increase in intracellular calcium level for 90 secs by FLIPR assay in the presence of 0.1% BSA; type: functional, cell-based
[5] = biological target: T1, Free fatty acid receptor 1; assay: Displacement of 3-[4-({2',6'-dimethyl-6-[(4-[3H])-phenylmethoxy]biphenyl-3-yl}methoxy)phenyl]propanoic acid from human GPR40 expressed in CHO cells after 90 mins by liquid scintillation counting in the presence of 0.2% BSA; type: cell-based; method in brief: as §1
Rattus norvegicus [6] = assay: Insulinotropic activity in po dosed fasted Wistar fatty rat assessed as […] administered 4 hr prior to glucose-challenge by oral glucose tolerance test relative to vehicle control; type: functional
Method in brief: (§2)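 Female Wistar fatty rats, 12–17 weeks old, were fasted overnight. They were dosed orally with compound in 0.5% methylcellulose 1 h (1 mg/kg) or 4 h (3 mg/kg) before a 1 g/kg oral glucose load. Plasma glucose was sampled to 120 min, n = 6. Effective dose was defined by statistical significance on plasma glucose AUC versus vehicle.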

Rattus norvegicus [7] = assay: Insulinotropic activity in po dosed fasted Wistar fatty rat assessed as […] administered 1 hr prior to glucose-challenge by oral glucose tolerance test relative to vehicle control; type: functional; method in brief: as §2
Rattus norvegicus [8] = assay: Insulinotropic activity in po dosed Goto-Kakizaki rat assessed as increase in plasma insulin secretion administered 1 hr prior to glucose-challenge by oral glucose tolerance test; type: functional
Method in brief: (§3)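 Male GK rats, 41 weeks old, were fasted overnight. They received compound suspended in 0.5% methylcellulose orally, 1–10 mg/kg, 1 h before a 1 g/kg oral glucose load. Tail-vein blood was taken pre-dose, at 0 min and at 10, 30, 60 and 120 min. Plasma glucose was read by autoanalyzer and insulin by radioimmunoassay, with AUC0–120min. n = 6. Williams/Shirley–Williams tests versus vehicle.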

Rattus norvegicus [9] = assay: Insulinotropic activity in po dosed Goto-Kakizaki rat assessed as decrease in plasma glucose level administered 1 hr prior to glucose-challenge by oral glucose tolerance test; type: functional; method in brief: as §3
Rattus norvegicus [10] = assay: Insulinotropic activity in Goto-Kakizaki rat assessed as increase in plasma insulin secretion at 1 to 10 mg/kg, po administered 1 hr prior to glucose-challenge by oral glucose tolerance test; type: functional, organism-based; conditions: TDE = time-dependent effect; method in brief: as §3
Rattus norvegicus [11] = assay: Insulinotropic activity in Goto-Kakizaki rat assessed as decrease in plasma glucose level at 1 to 10 mg/kg, po administered 1 hr prior to glucose-challenge by oral glucose tolerance test; type: functional, organism-based; conditions: TDE = time-dependent effect; method in brief: as §3
Rattus norvegicus [12] = assay: Insulinotropic activity in Goto-Kakizaki rat assessed as increase in plasma insulin secretion at 1 to 10 mg/kg, po after 1 hr measured at glucose charge (0 mins)

T1 sequence (O14842 whole entry): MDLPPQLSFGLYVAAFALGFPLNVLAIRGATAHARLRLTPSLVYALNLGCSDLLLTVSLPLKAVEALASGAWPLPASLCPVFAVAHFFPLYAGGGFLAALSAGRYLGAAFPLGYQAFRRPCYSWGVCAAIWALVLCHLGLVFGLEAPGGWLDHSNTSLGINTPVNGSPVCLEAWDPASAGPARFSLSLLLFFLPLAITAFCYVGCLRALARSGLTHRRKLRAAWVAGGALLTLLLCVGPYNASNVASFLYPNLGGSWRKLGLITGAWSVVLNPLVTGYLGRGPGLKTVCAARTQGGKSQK
Chain of Free fatty acid receptor 1 (Rattus norvegicus, UniProt Q8K3T4) (Q8K3T4 whole entry): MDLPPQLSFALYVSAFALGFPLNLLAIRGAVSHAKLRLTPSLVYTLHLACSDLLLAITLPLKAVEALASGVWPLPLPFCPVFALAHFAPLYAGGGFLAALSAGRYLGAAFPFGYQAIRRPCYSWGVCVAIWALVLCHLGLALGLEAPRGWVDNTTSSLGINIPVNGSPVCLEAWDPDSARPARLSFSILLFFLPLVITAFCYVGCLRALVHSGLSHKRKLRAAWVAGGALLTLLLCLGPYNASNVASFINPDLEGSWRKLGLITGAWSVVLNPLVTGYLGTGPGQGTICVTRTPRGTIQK

Efficacy [1] [%] | pKi [2] | logD [3] | pEC50 [4] | pKi [5] | Structure (SMILES) | Activity (HepG2) [%] | ED (Rattus norvegicus [6]) | ED (Rattus norvegicus [7]) | Activity (Rattus norvegicus [8]) | Activity (Rattus norvegicus [9]) | Activity (Rattus norvegicus [10]) | Activity (Rattus norvegicus [11]) | Activity (Rattus norvegicus [12]) | minimal effective dose (Rattus norvegicus [8]; read-out: MED) [mg/kg] | minimal effective dose (Rattus norvegicus [9]; read-out: MED) [mg/kg]
103 | 6.62 | 3.86 | – | – | CCOCCOc1cc(C)c(-c2cccc(COc3ccc4c(c3)OC[C@H]4CC(=O)O)c2)c(C)c1 | 1.5 | – | – | – | – | – | – | – | – | –
103 | 6.29 | 2.84 | 6.54 | 6.52 | Cc1cc(OC2CCS(=O)(=O)CC2)cc(C)c1-c1cccc(COc2ccc3c(c2)OC[C@@H]3CC(=O)O)c1 | 1.3 | – | – | – | – | – | – | – | – | –
107 | 6.77 | 2.73 | 7.85 | 7.43 | CCS(=O)(=O)CCOc1cc(C)c(-c2cccc(COc3ccc4c(c3)OC[C@H]4CC(=O)O)c2)c(C)c1 | -1.3 | 3 mg/kg | – | – | – | – | – | – | – | –
103 | 6.68 | 2.77 | 7.41 | 7.08 | Cc1cc(OC2CCS(=O)(=O)CC2)cc(C)c1-c1cccc(COc2ccc3c(c2)OCC3CC(=O)O)c1 (racemic) | 0.4 | – | – | – | – | – | – | – | – | –
103 | 6.77 | 2.75 | 7.66 | 7.44 | Cc1cc(OC2CCS(=O)(=O)CC2)cc(C)c1-c1cccc(COc2ccc3c(c2)OC[C@H]3CC(=O)O)c1 | -2.5 | 3 mg/kg | 1 mg/kg | – | – | – | – | – | – | –
103 | 5.13 | 3.86 | – | – | CCOCCOc1cc(C)c(-c2cccc(COc3ccc4c(c3)OC[C@@H]4CC(=O)O)c2)c(C)c1 | 10.5 | – | – | – | – | – | – | – | – | –
107 | 6.72 | 3.8 | 7.77 | 7.82 | Cc1cc(OCc2cccc3nccn23)cc(C)c1-c1cccc(COc2ccc3c(c2)OC[C@H]3CC(=O)O)c1 | 17.7 | – | – | – | – | – | – | – | – | –
107 | 6.77 | 3.22 | 7.77 | 7.51 | Cc1cc(OCCCN2CCCC2=O)cc(C)c1-c1cccc(COc2ccc3c(c2)OC[C@H]3CC(=O)O)c1 | 3.9 | – | – | – | – | – | – | – | – | –
103 | 6.52 | 3.83 | – | – | CCOCCOc1cc(C)c(-c2cccc(COc3ccc4c(c3)OCC4CC(=O)O)c2)c(C)c1 (racemic) | 3.2 | – | – | – | – | – | – | – | – | –
104 | 6.96 | 3.07 | 7.80 | 7.72 | Cc1cc(OCCCS(C)(=O)=O)c(Cl)c(C)c1-c1cccc(COc2ccc3c(c2)OC[C@H]3CC(=O)O)c1 | 8.3 | – | – | – | – | – | – | – | – | –
104 | 6.57 | 2.95 | 7.72 | 7.51 | Cc1cc(OC2CCS(=O)(=O)CC2)c(F)c(C)c1-c1cccc(COc2ccc3c(c2)OC[C@H]3CC(=O)O)c1 | 7.9 | – | – | – | – | – | – | – | – | –
107 | 7.18 | 3.1 | 7.72 | 8.06 | Cc1cc(OC2CCN(C)CC2)cc(C)c1-c1cccc(COc2ccc3c(c2)OC[C@H]3CC(=O)O)c1.Cl | -1.3 | inactive | – | – | – | – | – | – | – | –
104 | 7.23 | 3.53 | 7.77 | 7.92 | Cc1c(Cl)c(OCCCS(C)(=O)=O)c(Cl)c(C)c1-c1cccc(COc2ccc3c(c2)OC[C@H]3CC(=O)O)c1 | 16.1 | – | – | – | – | – | – | – | – | –
104 | 6.70 | 2.68 | 7.80 | 7.74 | Cc1cc(OCCCS(C)(=O)=O)c(F)c(C)c1-c1cccc(COc2ccc3c(c2)OC[C@H]3CC(=O)O)c1 | -1.1 | 3 mg/kg | 1 mg/kg | – | – | – | – | – | – | –
107 | – | – | – | – | Cc1cc(OCCCS(C)(=O)=O)cc(C)c1-c1cccc(COc2ccc3c(c2)OC[C@H]3CC(=O)O)c1 [listing 1 of 2 here] | – | – | – | Dose-dependent effect | Dose-dependent effect | tde | tde | Active | – | –
– | – | 2.58 | – | – | Cc1cc(OCCCS(C)(=O)=O)cc(C)c1-c1cccc(COc2ccc3c(c2)OC[C@H]3CC(=O)O)c1 [listing 2 of 2 here] | -2.1 | – | – | – | – | – | – | – | – | –
104 | 6.92 | 3.12 | 7.74 | 7.48 | Cc1c(C)c(-c2cccc(COc3ccc4c(c3)OC[C@H]4CC(=O)O)c2)c(C)c(C)c1OCCCS(C)(=O)=O | -1.1 | – | – | – | – | – | – | – | – | –
104 | 7.25 | 3.17 | 7.77 | 7.96 | CCc1cc(OCCCS(C)(=O)=O)cc(CC)c1-c1cccc(COc2ccc3c(c2)OC[C@H]3CC(=O)O)c1 | 12.4 | – | – | – | – | – | – | – | – | –
– | – | – | – | – | Cc1cc(OCCCS(C)(=O)=O)cc(C)c1-c1cccc(COc2ccc3c(c2)OC[C@H]3CC(=O)O)c1.O | – | 3 mg/kg | 1 mg/kg | – | – | – | – | – | 10 | 3
107 | 6.44 | 4.27 | 7.74 | 7.92 | Cc1nc(C)c(COc2cc(C)c(-c3cccc(COc4ccc5c(c4)OC[C@H]5CC(=O)O)c3)c(C)c2)s1 | 23.1 | – | – | – | – | – | – | – | – | –
103 | 5.66 | 3.88 | 6.57 | 6.57 | Cc1cc(OCC2(C)COC2)cc(C)c1-c1cccc(COc2ccc3c(c2)OC[C@@H]3CC(=O)O)c1 | 20.9 | – | – | – | – | – | – | – | – | –
103 | 7.08 | 3.86 | 7.62 | 7.68 | Cc1cc(OCC2(C)COC2)cc(C)c1-c1cccc(COc2ccc3c(c2)OCC3CC(=O)O)c1 (racemic) | 23.6 | – | – | – | – | – | – | – | – | –
103 | 6.96 | 3.88 | 7.74 | 7.60 | Cc1cc(OCC2(C)COC2)cc(C)c1-c1cccc(COc2ccc3c(c2)OC[C@H]3CC(=O)O)c1 | 21.1 | – | – | – | – | – | – | – | – | –
104 | 6.40 | 3.35 | 7.54 | 7.40 | Cc1c(C)c(-c2cccc(COc3ccc4c(c3)OC[C@H]4CC(=O)O)c2)c(C)c(C)c1OC1CCS(=O)(=O)CC1 | 12.3 | – | – | – | – | – | – | – | – | –
107 | 6.77 | 2.43 | 7.89 | 7.62 | Cc1cc(OCC2(O)CCS(=O)(=O)CC2)cc(C)c1-c1cccc(COc2ccc3c(c2)OC[C@H]3CC(=O)O)c1 | -1.8 | 3 mg/kg | inactive | – | – | – | – | – | – | –
